{"source": "ChEMBL document CHEMBL1145271", "about": "(Bioorg Med Chem Lett, 2005)", "key": {"[1]": {"target": "T1, Kappa-type opioid receptor (Homo sapiens, UniProt P41145)", "T1 sequence (P41145 whole entry)": "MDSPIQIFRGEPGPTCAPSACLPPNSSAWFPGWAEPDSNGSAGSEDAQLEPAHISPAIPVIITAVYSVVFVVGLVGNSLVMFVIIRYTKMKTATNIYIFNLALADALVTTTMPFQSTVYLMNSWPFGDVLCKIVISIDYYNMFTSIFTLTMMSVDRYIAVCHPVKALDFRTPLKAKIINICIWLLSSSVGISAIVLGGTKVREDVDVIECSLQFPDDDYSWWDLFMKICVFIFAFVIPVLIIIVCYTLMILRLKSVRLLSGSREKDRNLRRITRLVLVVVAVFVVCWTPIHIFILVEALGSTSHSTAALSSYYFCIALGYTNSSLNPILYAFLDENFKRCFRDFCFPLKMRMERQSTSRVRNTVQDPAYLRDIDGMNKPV", "assay": "Inhibition of [3H]diprenorphine binding to human Opioid receptor kappa 1 expressed in chinese hamster ovary cells", "format": "cell-based, CHO", "summary_of_the_method": "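Ki from inhibition of [3H]diprenorphine binding to human κ-opioid receptor. Mean of at least three independent experiments, each run in duplicate.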"}, "[2]": {"target": "T1, Kappa-type opioid receptor", "assay": "Effective concentration for activation of human Opioid receptor kappa 1 expressed in chinese hamster ovary cells to enhance [35S]GTP-gamma-S, binding", "format": "functional, cell-based", "summary_of_the_method": "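EC50 for human κ-opioid receptor activation, read as enhancement of [35S]GTPγS binding. Mean of at least three independent experiments, each run in duplicate.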"}, "[3]": {"target": "T1, Kappa-type opioid receptor", "assay": "Activation of human Opioid receptor kappa 1 expressed in chinese hamster ovary cells to enhance [35S]GTP-gamma-S, binding compared to U50,488H", "format": "functional, cell-based", "summary_of_the_method": "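Agonist efficacy at human κ-opioid receptor, read as enhancement of [35S]GTPγS binding and expressed as % of the maximal response to U50,488H. Mean of at least three independent experiments, each run in duplicate.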"}}, "data": [{"smiles": "COC(=O)[C@@H]1C[C@H](OC(=O)CNC(C)=O)C(=O)[C@H]2[C@@]1(C)CC[C@H]1C(=O)O[C@H](c3ccoc3)C[C@]21C", "values": [{"measurement": "Ki", "setting": "[1]", "result": "> 10000", "unit": "nM"}]}, {"smiles": "COC(=O)[C@@H]1C[C@H](OC)C(=O)[C@H]2[C@@]1(C)CC[C@H]1C(=O)O[C@H](c3ccoc3)C[C@]21C", "values": [{"measurement": "EC50", "setting": "[2]", "result": 389, "unit": "nM"}, {"measurement": "Efficacy", "setting": "[3]", "result": 98, "unit": "%"}, {"measurement": "Ki", "setting": "[1]", "result": 220, "unit": "nM"}]}, {"smiles": "CCO[C@H]1C[C@@H](C(=O)OC)[C@]2(C)CC[C@H]3C(=O)O[C@H](c4ccoc4)C[C@]3(C)[C@H]2C1=O", "values": [{"measurement": "Efficacy", "setting": "[3]", "result": 103, "unit": "%"}]}, {"smiles": "C=CCO[C@H]1C[C@@H](C(=O)OC)[C@]2(C)CCC3C(=O)O[C@H](c4ccoc4)C[C@]3(C)[C@H]2C1=O", "note": "(stereo partly drawn)", "values": [{"measurement": "EC50", "setting": "[2]", "result": 145, "unit": "nM"}, {"measurement": "Efficacy", "setting": "[3]", "result": 106, "unit": "%"}, {"measurement": "Ki", "setting": "[1]", "result": 60.1, "unit": "nM"}]}, {"smiles": "COC(=O)[C@@H]1C[C@H](OC(=O)[C@H](C)N)C(=O)[C@H]2[C@@]1(C)CC[C@H]1C(=O)O[C@H](c3ccoc3)C[C@]21C", "values": [{"measurement": "Ki", "setting": "[1]", "result": "> 10000", "unit": "nM"}]}, {"smiles": "CCCCO[C@H]1C[C@@H](C(=O)OC)[C@]2(C)CCC3C(=O)O[C@H](c4ccoc4)C[C@]3(C)[C@H]2C1=O", "note": "(stereo partly drawn)", "values": [{"measurement": "EC50", "setting": "[2]", "result": 104, "unit": "nM"}, {"measurement": "Ki", "setting": "[1]", "result": 35.8, "unit": "nM"}]}, {"smiles": "COC(=O)[C@@H]1C[C@H](O)C(=O)[C@H]2[C@@]1(C)CC[C@H]1C(=O)O[C@H](c3ccoc3)C[C@]21C", "values": [{"measurement": "Efficacy", "setting": "[3]", "result": 98, "unit": "%"}]}, {"smiles": "CCN[C@@H]1C[C@@H](C(=O)OC)[C@]2(C)CC[C@H]3C(=O)O[C@H](c4ccoc4)C[C@]3(C)[C@H]2C1=O", "values": [{"measurement": "EC50", "setting": "[2]", "result": 68.9, "unit": "nM"}, {"measurement": "Ki", "setting": "[1]", "result": 28.9, "unit": "nM"}]}, {"smiles": "COC(=O)[C@@H]1C[C@H](OCc2ccccc2)C(=O)[C@H]2[C@@]1(C)CCC1C(=O)O[C@H](c3ccoc3)C[C@@]12C", "note": "(stereo partly drawn)", "values": [{"measurement": "EC50", "setting": "[2]", "result": 161, "unit": "nM"}, {"measurement": "Ki", "setting": "[1]", "result": 75.7, "unit": "nM"}]}, {"smiles": "CCC(=O)O[C@H]1C[C@@H](C(=O)OC)[C@]2(C)CC[C@H]3C(=O)O[C@H](c4ccoc4)C[C@]3(C)[C@H]2C1=O", "values": [{"measurement": "EC50", "setting": "[2]", "result": 20.4, "unit": "nM"}, {"measurement": "Efficacy", "setting": "[3]", "result": 94, "unit": "%"}, {"measurement": "Ki", "setting": "[1]", "result": 7.2, "unit": "nM"}]}, {"smiles": "COC(=O)[C@@H]1C[C@@H](N(C)C)C(=O)[C@H]2[C@@]1(C)CC[C@H]1C(=O)O[C@H](c3ccoc3)C[C@]21C", "values": [{"measurement": "EC50", "setting": "[2]", "result": 343, "unit": "nM"}, {"measurement": "Efficacy", "setting": "[3]", "result": 105, "unit": "%"}, {"measurement": "Ki", "setting": "[1]", "result": 90.9, "unit": "nM"}]}, {"smiles": "CCNC(=O)O[C@H]1C[C@@H](C(=O)OC)[C@]2(C)CC[C@H]3C(=O)O[C@H](c4ccoc4)C[C@]3(C)[C@H]2C1=O", "values": [{"measurement": "EC50", "setting": "[2]", "result": "> 1000", "unit": "nM"}, {"measurement": "Ki", "setting": "[1]", "result": 462, "unit": "nM"}]}, {"smiles": "COC(=O)[C@@H]1C[C@H](OC(N)=O)C(=O)[C@H]2[C@@]1(C)CC[C@H]1C(=O)O[C@H](c3ccoc3)C[C@]21C", "values": [{"measurement": "EC50", "setting": "[2]", "result": 6.2, "unit": "nM"}, {"measurement": "Efficacy", "setting": "[3]", "result": 99, "unit": "%"}, {"measurement": "Ki", "setting": "[1]", "result": 3.2, "unit": "nM"}]}, {"smiles": "CCCO[C@H]1C[C@@H](C(=O)OC)[C@]2(C)CC[C@H]3C(=O)O[C@H](c4ccoc4)C[C@]3(C)[C@H]2C1=O", "note": "[SALVINORIN A PROPYL ETHER]", "values": [{"measurement": "EC50", "setting": "[2]", "result": 67.4, "unit": "nM"}, {"measurement": "Efficacy", "setting": "[3]", "result": 100, "unit": "%"}, {"measurement": "Ki", "setting": "[1]", "result": 28.7, "unit": "nM"}]}, {"smiles": "CNC(=O)O[C@H]1C[C@@H](C(=O)OC)[C@]2(C)CC[C@H]3C(=O)O[C@H](c4ccoc4)C[C@]3(C)[C@H]2C1=O", "values": [{"measurement": "EC50", "setting": "[2]", "result": 201, "unit": "nM"}, {"measurement": "Efficacy", "setting": "[3]", "result": 81, "unit": "%"}, {"measurement": "Ki", "setting": "[1]", "result": 83, "unit": "nM"}]}, {"smiles": "CCCC(=O)O[C@H]1C[C@@H](C(=O)OC)[C@]2(C)CC[C@H]3C(=O)O[C@H](c4ccoc4)C[C@]3(C)[C@H]2C1=O", "values": [{"measurement": "EC50", "setting": "[2]", "result": 9.9, "unit": "nM"}, {"measurement": "Efficacy", "setting": "[3]", "result": 97, "unit": "%"}, {"measurement": "Ki", "setting": "[1]", "result": 4.9, "unit": "nM"}]}, {"smiles": "CN[C@@H]1C[C@@H](C(=O)OC)[C@]2(C)CC[C@H]3C(=O)O[C@H](c4ccoc4)C[C@]3(C)[C@H]2C1=O", "values": [{"measurement": "Ki", "setting": "[1]", "result": "> 10000", "unit": "nM"}]}, {"smiles": "COC(=O)[C@@H]1C[C@H](OC(=O)CN(C)C)C(=O)[C@H]2[C@@]1(C)CC[C@H]1C(=O)O[C@H](c3ccoc3)C[C@]21C", "values": [{"measurement": "Ki", "setting": "[1]", "result": "> 10000", "unit": "nM"}]}]}
